These results are taken from ChEMBL document CHEMBL1145827, “Structure-activity relationship comparison of (S)-2beta-substituted 3alpha-(bis[4-fluorophenyl]methoxy)tropanes and (R)-2beta-substituted 3beta-(3,4-dichlorophenyl)tropanes at the dopamine transporter” (J Med Chem, 2003).

In experiment [1] the target is T1, Sodium-dependent dopamine transporter (Rattus norvegicus, UniProt P23977). Description: In vitro potency for inhibiting [3H]- dopamine uptake in rat brain was determined. In kind it is functional, tissue-based. Summed up:
(§1)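 [3H]Dopamine uptake inhibition in rat brain synaptosomes, reported as IC50.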

Experiment [2] addresses T1, Sodium-dependent dopamine transporter. The experiment can be described thus: Binding affinity towards dopamine transporter. Summed up: (§2)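 Rat brain DAT, radioligand displacement with [3H]WIN 35,428. Ki from at least three independent experiments, each run in triplicate.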
The target is the same in experiment [3]. The experiment can be described thus: In vitro dopamine transporter binding affinity using [3H]WIN-35428 as radioligand was determined.
Experiment [4] has as its target Sodium-dependent serotonin transporter (Rattus norvegicus, UniProt P31652). The experiment can be described thus: Binding affinity towards serotonin transporter using [3H]citalopram as radioligand was determined. The method, boiled down: (§3)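 Radioligand displacement binding for SERT, NET and muscarinic receptors. Ki from at least three independent experiments, each run in triplicate.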

For experiment [5], the target named is T1, Sodium-dependent dopamine transporter. The experiment can be described thus: In vitro potency for inhibiting [3H]- dopamine uptake was determined. In kind it is functional. The method, boiled down: as §1
The target in experiment [6] is T2, Muscarinic acetylcholine receptor M1 (Rattus norvegicus, UniProt P08482).
T2 sequence (P08482 whole entry): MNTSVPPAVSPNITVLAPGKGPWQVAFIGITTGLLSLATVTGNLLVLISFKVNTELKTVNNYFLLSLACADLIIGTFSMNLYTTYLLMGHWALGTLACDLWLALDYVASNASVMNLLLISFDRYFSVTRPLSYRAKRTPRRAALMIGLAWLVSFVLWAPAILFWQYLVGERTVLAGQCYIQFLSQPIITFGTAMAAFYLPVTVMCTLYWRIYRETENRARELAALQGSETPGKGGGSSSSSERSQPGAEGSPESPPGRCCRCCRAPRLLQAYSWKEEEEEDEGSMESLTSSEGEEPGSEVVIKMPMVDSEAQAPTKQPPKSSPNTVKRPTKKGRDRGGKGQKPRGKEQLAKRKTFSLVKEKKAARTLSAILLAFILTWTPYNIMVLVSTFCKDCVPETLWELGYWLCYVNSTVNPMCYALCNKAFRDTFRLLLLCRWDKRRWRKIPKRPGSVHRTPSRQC
The experiment can be described thus: Binding affinity towards Muscarinic acetylcholine receptor M1 using [3H]pirenzepine as radioligand was determined. The method, boiled down:
as §3

The target in experiment [7] is Norepinephrine transporter (Rattus norvegicus, UniProt Q9WTR4). Description: Binding affinity towards norepinephrine transporter using [3H]nisoxetine as radioligand was determined. The method, boiled down:
as §3

Experiment [8] concerns the target T1, Sodium-dependent dopamine transporter. Description: In vitro inhibitory activity of dopamine transporter using [3H]WIN-35428 as radioligand was determined. Summed up:
as §2

Structures are written as SMILES.

Norepinephrine transporter, sequence (Q9WTR4 whole entry): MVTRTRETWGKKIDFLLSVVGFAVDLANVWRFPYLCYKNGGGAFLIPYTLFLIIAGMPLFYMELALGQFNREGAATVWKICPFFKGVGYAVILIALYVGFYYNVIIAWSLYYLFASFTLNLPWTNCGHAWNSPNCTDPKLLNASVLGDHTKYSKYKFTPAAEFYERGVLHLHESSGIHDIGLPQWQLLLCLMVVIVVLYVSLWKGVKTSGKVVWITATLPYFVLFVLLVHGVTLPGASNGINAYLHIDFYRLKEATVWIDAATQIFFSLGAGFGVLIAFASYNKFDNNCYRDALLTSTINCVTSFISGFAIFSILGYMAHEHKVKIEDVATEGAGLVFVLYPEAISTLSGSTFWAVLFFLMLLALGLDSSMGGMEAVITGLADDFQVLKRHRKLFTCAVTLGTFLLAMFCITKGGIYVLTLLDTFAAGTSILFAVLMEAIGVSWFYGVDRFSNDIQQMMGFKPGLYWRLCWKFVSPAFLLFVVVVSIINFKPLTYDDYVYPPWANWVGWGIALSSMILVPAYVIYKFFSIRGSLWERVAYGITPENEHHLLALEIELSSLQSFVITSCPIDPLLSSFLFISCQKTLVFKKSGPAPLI
T1 sequence (P23977 whole entry): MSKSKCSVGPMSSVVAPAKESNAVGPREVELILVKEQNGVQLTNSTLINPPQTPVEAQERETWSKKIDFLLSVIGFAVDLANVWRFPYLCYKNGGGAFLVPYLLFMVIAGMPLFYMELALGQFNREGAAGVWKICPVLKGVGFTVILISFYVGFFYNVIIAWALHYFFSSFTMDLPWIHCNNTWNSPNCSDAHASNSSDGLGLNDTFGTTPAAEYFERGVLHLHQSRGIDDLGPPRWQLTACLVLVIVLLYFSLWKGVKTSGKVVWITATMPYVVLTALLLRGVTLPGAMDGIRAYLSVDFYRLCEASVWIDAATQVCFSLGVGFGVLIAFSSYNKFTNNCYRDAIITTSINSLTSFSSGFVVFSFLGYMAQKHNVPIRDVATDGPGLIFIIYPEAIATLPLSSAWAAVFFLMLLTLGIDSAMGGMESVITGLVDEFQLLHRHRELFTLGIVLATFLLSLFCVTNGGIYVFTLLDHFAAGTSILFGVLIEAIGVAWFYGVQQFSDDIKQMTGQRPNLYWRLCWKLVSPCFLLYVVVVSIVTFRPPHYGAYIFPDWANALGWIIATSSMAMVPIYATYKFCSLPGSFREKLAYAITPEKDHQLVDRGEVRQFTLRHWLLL
Sodium-dependent serotonin transporter, sequence (P31652 whole entry): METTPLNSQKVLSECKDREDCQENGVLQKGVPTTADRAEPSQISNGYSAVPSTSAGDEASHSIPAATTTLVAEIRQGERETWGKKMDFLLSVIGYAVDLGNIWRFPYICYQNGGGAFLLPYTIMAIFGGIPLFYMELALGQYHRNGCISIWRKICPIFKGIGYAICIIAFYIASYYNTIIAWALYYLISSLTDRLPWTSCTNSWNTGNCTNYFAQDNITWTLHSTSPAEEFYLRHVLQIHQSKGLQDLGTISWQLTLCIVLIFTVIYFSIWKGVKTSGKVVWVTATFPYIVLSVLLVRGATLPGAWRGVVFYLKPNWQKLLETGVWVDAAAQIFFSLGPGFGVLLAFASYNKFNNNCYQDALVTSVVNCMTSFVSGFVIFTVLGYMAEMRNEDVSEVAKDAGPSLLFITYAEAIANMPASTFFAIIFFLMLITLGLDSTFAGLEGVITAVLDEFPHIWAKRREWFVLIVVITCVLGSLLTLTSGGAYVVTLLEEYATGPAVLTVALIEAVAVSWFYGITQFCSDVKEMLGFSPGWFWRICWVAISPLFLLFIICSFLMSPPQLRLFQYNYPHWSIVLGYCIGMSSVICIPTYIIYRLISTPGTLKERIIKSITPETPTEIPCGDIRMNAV

`CN1C2CCC1[C@@H](C(=O)OCCc1ccccc1)[C@@H](c1ccc(Cl)c(Cl)c1)C2` (some centres undefined) displayed a half-inhibitory concentration (IC50) in experiment [1] of 3.2 nM. Further, the figures for the Ki in experiment [2] and in experiment [3] were 100 nM and 10.9 nM, respectively.
In the case of `CN1C2CCC1[C@@H](C(=O)OCCc1ccc(N)cc1)[C@@H](OC(c1ccc(F)cc1)c1ccc(F)cc1)C2` (some centres undefined), the inhibitory constant (Ki) in experiment [4] amounted to 1500 nM; in experiment [6] it was 263 nM; in experiment [7], 1340 nM; in experiment [3], 36.7 nM. Moreover, half-maximal inhibition in experiment [5] (IC50) required 8 nM.
In turn, `COC(=O)[C@@H]1C2CCC(C[C@@H]1OC(c1ccc(F)cc1)c1ccc(F)cc1)N2C` (some centres undefined) gave an IC50 in experiment [5] of 1.5 nM.
In experiment [8], `CN1C2CCC1[C@@H](C(=O)OCCc1ccc(N=C=S)cc1)[C@@H](OC(c1ccc(F)cc1)c1ccc(F)cc1)C2` (some centres undefined) returned an IC50 of 537 nM.
On to `CN1C2CCC1[C@@H](C(=O)OCc1ccccc1)[C@@H](OC(c1ccc(F)cc1)c1ccc(F)cc1)C2` (single isomer, unassigned; (+)), for which the Ki in experiment [4] turned out to be 2040 nM; in experiment [6], 4380 nM; in experiment [7] it was 2230 nM.
The compound `CN1C2CCC1[C@@H](C(=O)OCCc1ccc(N)c(I)c1)[C@@H](OC(c1ccc(F)cc1)c1ccc(F)cc1)C2` (some centres undefined) yielded a Ki in experiment [3] of 42.3 nM.
`CC(C)OC(=O)[C@@H]1C2CCC(C[C@@H]1OC(c1ccc(F)cc1)c1ccc(F)cc1)N2C` (single isomer, unassigned; (+)): the inhibitory constant (Ki) in experiment [4] was determined as 12000 nM; in experiment [6], 2680 nM; in experiment [7] it was 642 nM.
Compound `CN1C2CCC1[C@@H](C(=O)OCCc1ccc(N=[N+]=[N-])c(I)c1)[C@@H](OC(c1ccc(F)cc1)c1ccc(F)cc1)C2` (some centres undefined) gave an IC50 in experiment [8] of 210 nM.
`CCOC(=O)[C@@H]1C2CCC(C[C@@H]1OC(c1ccc(F)cc1)c1ccc(F)cc1)N2C` (some centres undefined) registered an IC50 in experiment [5] of 1.8 nM. In addition, the Ki in experiment [7] was 629 nM; in experiment [3] it was 16.4 nM.
As to `CC(C)OC(=O)[C@@H]1C2CCC(C[C@@H]1OC(c1ccc(F)cc1)c1ccc(F)cc1)N2C` (some centres undefined), in experiment [5], the IC50 is 6.2 nM. Also, in experiment [3], the Ki amounted to 30.3 nM.
In experiment [7], `COC(=O)[C@@H]1C2CCC(C[C@@H]1OC(c1ccc(F)cc1)c1ccc(F)cc1)N2C` (single isomer, unassigned; (+)) came in with an inhibitory constant (Ki) of 269 nM.
In turn, `CN1C2CCC1[C@@H](C(=O)OCCc1ccc(N=[N+]=[N-])c(I)c1)[C@@H](c1ccc(Cl)c(Cl)c1)C2` (some centres undefined) gave an IC50 in experiment [8] of 14.5 nM.
On to `CN1C2CCC1[C@@H](C(=O)OCCc1ccccc1)[C@@H](OC(c1ccc(F)cc1)c1ccc(F)cc1)C2` (single isomer, unassigned; (+)), for which the Ki in experiment [4] amounted to 3160 nM; in experiment [6], 354 nM; in experiment [7] it was 1030 nM.
In experiment [1], `CC(C)OC(=O)[C@@H]1C2CCC(C[C@@H]1c1ccc(Cl)c(Cl)c1)N2C` (some centres undefined) had an IC50 of 2.7 nM. Also, the Ki was 100 nM in experiment [2] and 17.9 nM in experiment [3].
With `CCOC(=O)[C@@H]1C2CCC(C[C@@H]1c1ccc(Cl)c(Cl)c1)N2C` (some centres undefined), the IC50 in experiment [1] was found to be 1.9 nM. Besides, the inhibition constant (Ki) was found to be 100 nM in experiment [2] and 5.54 nM in experiment [3].
Take `CN1C2CCC1[C@@H](C(=O)OCCc1ccccc1)[C@@H](OC(c1ccc(F)cc1)c1ccc(F)cc1)C2` (some centres undefined): the half-maximal inhibitory concentration (IC50) in experiment [5] was 2.6 nM. This compound also showed a Ki in experiment [3] of 36.7 nM.
As for `CN1C2CCC1[C@@H](C(=O)OCCc1ccc([N+](=O)[O-])cc1)[C@@H](OC(c1ccc(F)cc1)c1ccc(F)cc1)C2` (some centres undefined), it took 3.3 nM to reach half-maximal inhibition in experiment [5] (IC50). The Ki in experiment [3] is 97.7 nM.
`CN1C2CCC1[C@@H](C(=O)OCc1ccccc1)[C@@H](OC(c1ccc(F)cc1)c1ccc(F)cc1)C2` (some centres undefined) displayed an IC50 in experiment [5] of 2.2 nM. For the same compound, the Ki in experiment [3] came to 48.4 nM.
Compound `CN1C2CCC1[C@@H](C(=O)OCc1ccccc1)[C@@H](c1ccc(Cl)c(Cl)c1)C2` (some centres undefined) gave an IC50 in experiment [1] of 19 nM. Further, the figures for the Ki in experiment [2] and in experiment [3] were 100 nM and 34.7 nM, respectively.
Consider `COC(=O)[C@@H]1C2CCC(C[C@@H]1c1ccc(Cl)c(Cl)c1)N2C` (some centres undefined), for which the inhibitory constant (Ki) is 1.46 nM in experiment [4]; 100 nM in experiment [2]; 3140 nM in experiment [6]; 15.8 nM in experiment [7]; 6.3 nM in experiment [3]. In experiment [1], this compound registered an IC50 of 1.4 nM.
